In ChEMBL document CHEMBL1275449, “Potent in vitro antifungal activities of naturally occurring acetylenic acids” (Antimicrob Agents Chemother, 2008):
≈ marks a conversion by molar mass, not a printed value.

Columns and labels:
Format in all cases: functional, organism-based
Trichophyton rubrum [1] = test: Antifungal activity against Trichophyton rubrum ATCC MYA-4438 by CLSI method
Summary of the method: (§1)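 Growth scraped from 1- to 6-week-old potato dextrose slants and filtered through Miracloth. Diluted in 5% Alamar blue-RPMI 1640 (MOPS pH 7.0) to 2.7 × 10⁴ CFU/ml. Eleven twofold dilutions in duplicate. Fluorescence at 544 nm excitation/590 nm emission read before and after 35°C, 5 days. IC50 fitted from percent growth. MIC taken as no detectable growth; MFC from clear or blue wells plated on PD agar.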

Candida albicans [2] = test: Antifungal activity against Candida albicans ATCC 200955 after 48 hrs by CLSI method; settings: ATCC 200955, 48 h
Summary of the method: (§2)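 CLSI broth microdilution. Colonies from 24–72 h SD agar suspended in saline and sized by OD630 standard curve. Inoculum 1.5 × 10³ CFU/ml (final) in RPMI 1640 (0.2% dextrose, 0.03% glutamine, 0.165 M MOPS, pH 7.0). Twofold dilutions (11 levels) from 20% DMSO-saline, in duplicate. 35°C for 48 h, OD530 read before and after. IC50 fitted from % growth. MIC: no detectable growth. MFC: subculture onto SD agar.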

Candida albicans [3] = test: Antifungal activity against Candida albicans ATCC 32354 after 48 hrs by CLSI method; settings: ATCC 32354, 48 h; summary of the method: as §2
Trichophyton rubrum [4] = test: Antifungal activity against Trichophyton rubrum ATCC 10218 by CLSI method; summary of the method: as §1
Candida albicans [5] = test: Antifungal activity against Candida albicans ATCC 14053 after 48 hrs by CLSI method; settings: ATCC 14053, 48 h; summary of the method: as §2
Candida tropicalis = test: Antifungal activity against Candida tropicalis ATCC 750 after 48 hrs by CLSI method; settings: ATCC 750, 48 h
Summary of the method: (§3)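 Yeast suspensions made from 3-5 colonies off 24-72 h SD agar plates in saline. They were diluted by OD630 standard curve in RPMI 1640 (0.2% dextrose, 0.03% glutamine, 0.165 M MOPS, pH 7.0) to 1.5 × 10³ CFU/ml. Twofold dilutions (11 concentrations, 20% DMSO-saline) run in duplicate. OD530 read before and after 35°C, 48 h. Line values are top test concentrations; no-growth endpoints give MIC/MFC.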

Candida albicans [6] = test: Antifungal activity against Candida albicans ATCC 60193 after 48 hrs by CLSI method; settings: ATCC 60193, 48 h; summary of the method: as §2
Candida albicans [7] = test: Antifungal activity against Candida albicans ATCC 90028 after 48 hrs by CLSI method; settings: ATCC 90028, 48 h; summary of the method: as §2
Candida albicans [8] = test: Antifungal activity against Fluconazole resistant Candida albicans clinical isolate 1 after 48 hrs by CLSI method; summary of the method: as §2
Candida albicans [9] = test: Antifungal activity against Fluconazole resistant Candida albicans clinical isolate 17 after 48 hrs by CLSI method; summary of the method: as §2
Pichia kudriavzevii = test: Antifungal activity against Candida krusei ATCC 6258 after 48 hrs by CLSI method; settings: ATCC 6258, 48 h
Summary of the method: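 Candida inocula came from 24–72-h SD agar colonies suspended in saline. They were diluted by OD630 standard curve into RPMI 1640 (0.2% dextrose, 0.03% glutamine, 0.165 M MOPS, pH 7.0) to 1.5 × 10³ CFU/ml. Compounds were run as 11 twofold dilutions in 20% DMSO-saline, in duplicate, at 35°C for 48 h, with OD530 read before and after. Percent growth at the top concentration, IC50, MIC, and MFC (SD agar plating) were derived.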

[10] = test system: Trichophyton mentagrophytes; test: Antifungal activity against Trichophyton mentagrophytes ATCC 9533 by CLSI method; summary of the method: as §1
Candida parapsilosis = test: Antifungal activity against Candida parapsilosis ATCC 22019 after 48 hrs by CLSI method; settings: Lodderomyces parapsilosis, ATCC 22019, 48 h; summary of the method: as §3

## OC(Cn1cncn1)(Cn1cncn1)c1ccc(F)cc1F [FLUCONAZOLE]
Trichophyton rubrum [1]
  IC50: 2.7 µM
  MIC: 6.4 µM (≈ 1.96 µg/mL)
Candida albicans [2]
  IC50: 0.4 µM
  MIC: 1.3 µM (≈ 0.398 µg/mL)
Candida albicans [3]
  IC50: 0.8 µM
  MIC: 5.7 µM (≈ 1.75 µg/mL)
Trichophyton rubrum [4]
  IC50: 1.8 µM
  MFC: 163 µM (≈ 50 µg/mL)
  MIC: 1.9 µM (≈ 0.582 µg/mL)
Candida albicans [5]
  IC50: 0.5 µM
  MIC: 1.3 µM (≈ 0.398 µg/mL)
Candida tropicalis
  IC50: 4.3 µM
  MIC: 15.3 µM (≈ 4.69 µg/mL)
Candida albicans [6]
  IC50: 0.4 µM
  MIC: 0.6 µM (≈ 0.184 µg/mL)
Candida albicans [7]
  IC50: 0.8 µM
  MIC: 6.4 µM (≈ 1.96 µg/mL)
Candida albicans [8]
  IC50: 0.8 µM
  MIC: 5.1 µM (≈ 1.56 µg/mL)
Candida albicans [9]
  IC50: 163 µM
Pichia kudriavzevii
  IC50: 126 µM
  MIC: 163 µM (≈ 50 µg/mL)
[10]
  IC50: 29.5 µM
  MIC: 61.2 µM (≈ 18.7 µg/mL)
Candida parapsilosis
  IC50: 3.4 µM
  MIC: 10.2 µM (≈ 3.12 µg/mL)
